Where a SMILES comes first, the peptide text is derived from it.
How the values were obtained:
Klebsiella pneumoniae [1] = assay: Antibacterial activity against Klebsiella pneumoniae M1803 clinical isolate expressing blaPER-2, blaCTX-M-2, blaTEM-1, blaSHV and blaOXA-9 gene by microdilution test; format: functional
In short: (§1)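 MIC by standard broth microdilution following CLSI recommendations, in Mueller Hinton broth supplemented with Ca²⁺ (20-25mg/L) and Mg²⁺ (10-12.5mg/L); peptides tested against a panel of multi-resistant clinical isolates plus ATCC reference strains.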

[2] = Toxicity in human RBC assessed as hemolytic activity relative to control; format: cell-based, Erythrocyte; details: red blood cells (RBC), read-out: Activity
In short: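 Heparinized human whole blood diluted 3x in PBS and centrifuged 10 min at 1500 rpm, repeated three times. Cells resuspended to 10% (v/v), then diluted to about 0.5% (v/v). Peptides added at various concentrations for 30 min at 37 °C. Supernatant absorbance read at 550 nm. Lysis calculated against buffer (0%) and water (100%). Readings taken in triplicate and averaged.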

Acinetobacter sp. [3] = assay: Antibacterial activity against Acinetobacter sp. M13523 clinical isolate expressing blaOXA-51 gene by microdilution test; format: functional; in short: as §1
Pseudomonas aeruginosa [4] = assay: Antibacterial activity against Pseudomonas aeruginosa M7907 clinical isolate expressing blaPER gene by microdilution test; format: functional
In short: (§2)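 MIC by standard broth microdilution following CLSI recommendations, in Mueller Hinton broth supplemented with Ca²⁺ (20-25 mg/L) and Mg²⁺ (10-12.5 mg/L); ATCC reference strains included in the panel.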

[5] = tested on: Staphylococcus haemolyticus; assay: Antibacterial activity against Staphylococcus haemolyticus M3014 by microdilution test; format: functional; in short: as §2
Staphylococcus aureus [6] = assay: Antibacterial activity against Staphylococcus aureus ATCC 29213 by microdilution test; format: functional; in short: as §2
Klebsiella pneumoniae [7] = assay: Antibacterial activity against Klebsiella pneumoniae M9885 clinical isolate expressing blaKPC-2 gene by microdilution test; format: functional; in short: as §1
Klebsiella pneumoniae [8] = assay: Antibacterial activity against Klebsiella pneumoniae M9310 clinical isolate expressing blaCTX-M-2, blaTEM-1 and blaSHV-1 gene by microdilution test; format: functional; in short: as §1
Staphylococcus aureus [9] = assay: Antibacterial activity against Staphylococcus aureus M6820 clinical isolate expressing mecA gene by microdilution test; format: functional; in short: as §2
Enterococcus faecalis [10] = assay: Antibacterial activity against Enterococcus faecalis M6983 clinical isolate expressing vanA gene by microdilution test; format: functional; in short: as §1
Klebsiella pneumoniae [11] = assay: Antibacterial activity against Klebsiella pneumoniae M13540 clinical isolate expressing blaKPC-2 gene by microdilution test; format: functional; in short: as §1
Escherichia coli [12] = assay: Antibacterial activity against Escherichia coli M5306 clinical isolate expressing blaPER-2, blaCTX-M-2 and blaTEM-1 gene by microdilution test; format: functional; in short: as §1
Escherichia coli [13] = assay: Antibacterial activity against Escherichia coli PABC11 clinical isolate expressing blaCTX-M-2 gene by microdilution test; format: functional; in short: as §1
[14] = tested on: Staphylococcus epidermidis; assay: Antibacterial activity against Staphylococcus epidermidis M2931 by microdilution test; format: functional; in short: as §2
Staphylococcus aureus [15] = assay: Antibacterial activity against Staphylococcus aureus P239 clinical isolate expressing ermC gene by microdilution test; format: functional; in short: as §2
Enterococcus faecalis [16] = assay: Antibacterial activity against Enterococcus faecalis M4992 clinical isolate expressing vanA gene by microdilution test; format: functional; in short: as §1
Klebsiella pneumoniae [17] = assay: Antibacterial activity against Klebsiella pneumoniae M11245 clinical isolate expressing blaKPC-2 and blaPER-2 gene by microdilution test; format: functional; in short: as §1
Pseudomonas aeruginosa [18] = assay: Antibacterial activity against Pseudomonas aeruginosa M7728 clinical isolate expressing blaIMP gene by microdilution test; format: functional; in short: as §2
Escherichia coli [19] = assay: Antibacterial activity against Escherichia coli M9209 clinical isolate expressing blaKPC-2 gene by microdilution test; format: functional; in short: as §1
Enterococcus faecalis [20] = assay: Antibacterial activity against Enterococcus faecalis M4449 clinical isolate expressing vanA gene by microdilution test; format: functional; in short: as §1
Klebsiella pneumoniae [21] = assay: Antibacterial activity against Klebsiella pneumoniae M9170 clinical isolate expressing blaOXA-GIII gene by microdilution test; format: functional; in short: as §1
Staphylococcus aureus [22] = assay: Antibacterial activity against Staphylococcus aureus M6784 clinical isolate expressing mecA gene by microdilution test; format: functional; in short: as §2
Klebsiella pneumoniae [23] = assay: Antibacterial activity against Klebsiella pneumoniae M9375 clinical isolate expressing blaCTX-M-2, blaTEM-1 and blaSHV-1 gene by microdilution test; format: functional; in short: as §1
Acinetobacter sp. [24] = assay: Antibacterial activity against Acinetobacter sp. M9013 clinical isolate expressing blaOXA-51 and blaIMP gene by microdilution test; format: functional; in short: as §1
Enterococcus faecium [25] = assay: Antibacterial activity against Enterococcus faecium M2664 clinical isolate expressing vanA gene by microdilution test; format: functional; in short: as §1
Pseudomonas aeruginosa [26] = assay: Antibacterial activity against Pseudomonas aeruginosa M7525 clinical isolate expressing blaSPM gene by microdilution test; format: functional; in short: as §2
Staphylococcus warneri = assay: Antibacterial activity against Staphylococcus warneri M6823 clinical isolate expressing mecA gene by microdilution test; format: functional; in short: as §2
Enterococcus gallinarum = assay: Antibacterial activity against Enterococcus gallinarum M2685 clinical isolate expressing vanC1 and vanA gene by microdilution test; format: functional; in short: as §1
Enterococcus faecium [27] = assay: Antibacterial activity against Enterococcus faecium M2619 clinical isolate expressing vanB gene by microdilution test; format: functional; in short: as §1
Pseudomonas aeruginosa [28] = assay: Antibacterial activity against Pseudomonas aeruginosa M13513 clinical isolate expressing blaKPC-2 gene by microdilution test; format: functional; in short: as §1

Compound | MIC90 (Klebsiella pneumoniae [1]) | hemolysis [2] | MIC90 (Acinetobacter sp. [3]) | MIC90 (Pseudomonas aeruginosa [4]) | MIC90 [5] | MIC90 (Staphylococcus aureus [6]) | MIC90 (Klebsiella pneumoniae [7]) | MIC90 (Klebsiella pneumoniae [8]) | MIC90 (Staphylococcus aureus [9]) | MIC90 (Enterococcus faecalis [10]) | MIC90 (Klebsiella pneumoniae [11]) | MIC90 (Escherichia coli [12]) | MIC90 (Escherichia coli [13]) | MIC90 [14] | MIC90 (Staphylococcus aureus [15]) | MIC90 (Enterococcus faecalis [16]) | MIC90 (Klebsiella pneumoniae [17]) | MIC90 (Pseudomonas aeruginosa [18]) | MIC90 (Escherichia coli [19]) | MIC90 (Enterococcus faecalis [20]) | further results
CC[C@H](C)[C@H](N)C(=O)N[C@@H](CC(C)C)C(=O)N[C@@H](CCCNC(=N)N)C(=O)N[C@@H](Cc1c[nH]c2ccccc12)C(=O)N1CCC[C@H]1C(=O)N[C@@H](Cc1c[nH]c2ccccc12)C(=O)N[C@@H](Cc1c[nH]c2ccccc12)C(=O)N1CCC[C@H]1C(=O)N[C@@H](Cc1c[nH]c2ccccc12)C(=O)N[C@@H](CCCNC(=N)N)C(=O)N[C@@H](CCCNC(=N)N)C(=O)N[C@@H](CCCCN)C(N)=O.Cl.Cl.Cl.Cl.Cl [OMIGANAN PENTAHYDROCHLORIDE] (H-ILRWPWWPWRRK-NH2) | 1020 µg/mL | 10% | 32 µg/mL | 128 µg/mL | 4 µg/mL | 32 µg/mL | 256 µg/mL | 64 µg/mL | 128 µg/mL | 128 µg/mL | 256 µg/mL | 64 µg/mL | 64 µg/mL | 16 µg/mL | 32 µg/mL | 128 µg/mL | 32 µg/mL | 512 µg/mL | 64 µg/mL | 128 µg/mL | MIC90 (Klebsiella pneumoniae [21]): 128 µg/mL; MIC90 (Staphylococcus aureus [22]): 32 µg/mL; MIC90 (Klebsiella pneumoniae [23]): 32 µg/mL; MIC90 (Acinetobacter sp. [24]): 32 µg/mL; MIC90 (Enterococcus faecium [25]): 8 µg/mL; MIC90 (Pseudomonas aeruginosa [26]): 512 µg/mL; MIC90 (Staphylococcus warneri): 8 µg/mL; MIC90 (Enterococcus gallinarum): 16 µg/mL; MIC90 (Enterococcus faecium [27]): 16 µg/mL; MIC90 (Pseudomonas aeruginosa [28]): 256 µg/mL
H-GLLKKWLKKWKEFKRIVGY-NH2 | 32 µg/mL | 39.8% | 4 µg/mL | 64 µg/mL | 8 µg/mL | 64 µg/mL | 64 µg/mL | 16 µg/mL | 128 µg/mL | 128 µg/mL | 16 µg/mL | 4 µg/mL | 32 µg/mL | 16 µg/mL | 64 µg/mL | 128 µg/mL | 16 µg/mL | 64 µg/mL | 64 µg/mL | 128 µg/mL | MIC90 (Klebsiella pneumoniae [21]): 32 µg/mL; MIC90 (Staphylococcus aureus [22]): 32 µg/mL; MIC90 (Klebsiella pneumoniae [23]): 64 µg/mL; MIC90 (Acinetobacter sp. [24]): 8 µg/mL; MIC90 (Enterococcus faecium [25]): 8 µg/mL; MIC90 (Pseudomonas aeruginosa [26]): 64 µg/mL; MIC90 (Staphylococcus warneri): 8 µg/mL; MIC90 (Enterococcus gallinarum): 16 µg/mL; MIC90 (Enterococcus faecium [27]): 16 µg/mL; MIC90 (Pseudomonas aeruginosa [28]): 64 µg/mL
H-RIVQRIKKWLLKWKKLGY-NH2 | 64 µg/mL | 9.5% | 64 µg/mL | 64 µg/mL | 8 µg/mL | 32 µg/mL | 32 µg/mL | 32 µg/mL | 64 µg/mL | 128 µg/mL | 64 µg/mL | 64 µg/mL | 32 µg/mL | 8 µg/mL | 64 µg/mL | 128 µg/mL | 8 µg/mL | 64 µg/mL | 128 µg/mL | 128 µg/mL | MIC90 (Klebsiella pneumoniae [21]): 64 µg/mL; MIC90 (Staphylococcus aureus [22]): 32 µg/mL; MIC90 (Klebsiella pneumoniae [23]): 16 µg/mL; MIC90 (Acinetobacter sp. [24]): 32 µg/mL; MIC90 (Enterococcus faecium [25]): 8 µg/mL; MIC90 (Pseudomonas aeruginosa [26]): 64 µg/mL; MIC90 (Staphylococcus warneri): 8 µg/mL; MIC90 (Enterococcus gallinarum): 16 µg/mL; MIC90 (Enterococcus faecium [27]): 16 µg/mL; MIC90 (Pseudomonas aeruginosa [28]): 64 µg/mL
H-WPKWWKWKRRWGRKKAKKRRG-NH2 | > 1020 µg/mL | 3.4% | 64 µg/mL | 128 µg/mL | 16 µg/mL | 32 µg/mL | > 1020 µg/mL | > 1020 µg/mL | 64 µg/mL | 64 µg/mL | > 1020 µg/mL | 256 µg/mL | 128 µg/mL | 16 µg/mL | 32 µg/mL | 128 µg/mL | 1020 µg/mL | 128 µg/mL | 128 µg/mL | 128 µg/mL | MIC90 (Klebsiella pneumoniae [21]): > 1020 µg/mL; MIC90 (Staphylococcus aureus [22]): 32 µg/mL; MIC90 (Klebsiella pneumoniae [23]): 1020 µg/mL; MIC90 (Acinetobacter sp. [24]): 32 µg/mL; MIC90 (Enterococcus faecium [25]): 16 µg/mL; MIC90 (Pseudomonas aeruginosa [26]): 64 µg/mL; MIC90 (Staphylococcus warneri): 8 µg/mL; MIC90 (Enterococcus gallinarum): 16 µg/mL; MIC90 (Enterococcus faecium [27]): 32 µg/mL; MIC90 (Pseudomonas aeruginosa [28]): 32 µg/mL
